Data on eight molecules can be found in publication PMC3325786 (Cancer Research, 2011).

DNP = 2,4-dinitrophenyl quencher group; MCA = fluorogenic coumarin group

Usually IC50 stands for the concentration that inhibits the measured activity by half. Usually Km stands for the concentration of substrate that gives half-maximal velocity.

Data set [1] deals with T1, Taspase1 (Homo sapiens, UniProt Q9H6P5).
T1 sequence (Q9H6P5 1-233 limits assumed): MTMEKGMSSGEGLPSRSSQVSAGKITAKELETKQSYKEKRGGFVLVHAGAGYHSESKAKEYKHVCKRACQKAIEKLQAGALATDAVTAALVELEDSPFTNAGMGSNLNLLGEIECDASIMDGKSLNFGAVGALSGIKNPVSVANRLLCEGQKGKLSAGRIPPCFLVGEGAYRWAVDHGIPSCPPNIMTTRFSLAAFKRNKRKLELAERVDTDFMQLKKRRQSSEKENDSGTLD
T1 sequence (Q9H6P5 234-420 limits assumed): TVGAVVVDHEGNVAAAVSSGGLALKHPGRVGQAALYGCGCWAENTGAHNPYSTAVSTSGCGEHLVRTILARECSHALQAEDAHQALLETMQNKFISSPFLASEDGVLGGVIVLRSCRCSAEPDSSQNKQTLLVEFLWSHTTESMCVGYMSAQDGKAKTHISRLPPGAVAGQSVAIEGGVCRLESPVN
Description: In vitro cleavage of radiolabeled p75MLL reporter by recombinant Taspase1. Type of data set: biochemical. The conditions noted are these: for activity against Taspase1 (cleavage of p75MLL): in vitro cleavage assay.

The next data set relates to U251 xenograft. In words: U251 brain tumor xenograft, bioluminescent imaging. Type of data set: in vivo, mouse. The settings on record: treated on days 0, 2 and 4; compared to vehicle. The procedure, abridged:
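U251 cells stably expressing firefly luciferase were implanted subcutaneously into the flanks of male NOD-scid IL2Rγ−/− mice aged 6–8 weeks on day −1. Test compound was given at indicated doses on days 0, 2 and 4. Tumor mass was followed by bioluminescence imaging, normalized to 1 at day 0. Mean ± SD of 4 tumors per arm.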

In the next data set the test system is MMTV-wnt breast cancers. In words: MMTV-wnt mouse breast cancer model. The conditions noted are these: every other day, 5 intravenous injections. It counts as in vivo.
In data set [2] the target is T2, Taspase1 precursor (p50T1α-β) (Homo sapiens, UniProt Q9H6P5).
T2 sequence (Q9H6P5 1-420): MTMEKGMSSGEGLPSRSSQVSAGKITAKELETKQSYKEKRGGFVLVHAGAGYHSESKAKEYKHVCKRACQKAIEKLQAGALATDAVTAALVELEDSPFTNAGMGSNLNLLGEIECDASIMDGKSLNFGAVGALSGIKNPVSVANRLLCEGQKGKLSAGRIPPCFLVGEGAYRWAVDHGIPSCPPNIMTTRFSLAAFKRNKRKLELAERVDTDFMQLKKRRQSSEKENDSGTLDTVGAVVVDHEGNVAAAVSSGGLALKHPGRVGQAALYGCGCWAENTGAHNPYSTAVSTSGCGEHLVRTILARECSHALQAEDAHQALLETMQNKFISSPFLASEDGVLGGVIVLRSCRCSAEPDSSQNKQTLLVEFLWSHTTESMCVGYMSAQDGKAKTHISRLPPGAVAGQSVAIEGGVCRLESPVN
In words: Intramolecular autoproteolysis of radiolabeled Taspase1 precursor p50T1α-β. It counts as biochemical. The settings on record: increasing amounts, 6 hours at 30°C. The procedure, abridged: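 Radiolabeled 50 kD Taspase1 precursor (p50T1α-β, 0.5 μl) incubated in cleavage buffer at 30°C for 6 hours with indicated concentrations of test compound. Maturation is scored as autoproteolytic conversion to the 28 kD α and 22 kD β subunits.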

The next data set concerns MMTV-neu breast cancers. Description: MMTV-neu mouse breast cancer model. Type of data set: in vivo. The conditions noted are these: every other day, 5 intravenous injections.
In another data set the target is Caspase8 (Homo sapiens, UniProt Q14790). Description: Caspase8-p22Bid in vitro cleavage assay. It counts as biochemical. The settings on record: 1 mM compound, 250 ng rCaspase8.
For a further data set, the system named is U251 cells. Description: Growth inhibition of NCI60 brain tumor cell lines. The settings on record: NCI DTP GI50 data confirmed by MTT, 2 days. It counts as cell-based, human.
Data set [3] deals with Taspase1−/−;Taspase1 MEFs. In words: MTT relative cell number in SV40-transformed MEFs. Type of data set: cell-based, mouse. The conditions noted are these: 1uM, 2 days.
Data set [4] deals with T1, Taspase1. Description: FRET-based Taspase1 cleavage assay with FRPR reporter. Type of data set: biochemical.
The nature of data set [5]: In vivo toxicity profile after short term tail vein injections. The arrangement: species or system mouse.
A further data set has as its system autotaxin. The settings on record: cited from earlier work.
Setting [6] is: short term tail vein injections.

Caspase8, sequence (Q14790 217-374 limits assumed, species assumed): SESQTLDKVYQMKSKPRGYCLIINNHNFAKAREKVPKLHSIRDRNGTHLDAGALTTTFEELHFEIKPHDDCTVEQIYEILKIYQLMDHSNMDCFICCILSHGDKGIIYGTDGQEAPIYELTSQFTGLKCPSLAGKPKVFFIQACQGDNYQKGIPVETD
Caspase8, sequence (Q14790 385-479 limits assumed, species assumed): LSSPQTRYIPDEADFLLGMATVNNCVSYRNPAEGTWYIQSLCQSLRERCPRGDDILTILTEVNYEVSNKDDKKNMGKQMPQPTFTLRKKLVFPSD

As to `Cc1cc(Cc2ccc3c(c2)OCO3)ccc1OCC(=O)O` [NSC352678], the “activity against Taspase1 (cleavage of p75MLL)” value (“activity against Taspase1” below) on Taspase1 [1] is recorded as “no demonstrable activity”.
Regarding `O=[As](O)(O)c1ccc(Cc2ccc([As](=O)(O)O)cc2)cc1` [NSC48300, [4-[(4-arsonophenyl)methyl]phenyl] arsonic acid], at Taspase1 [1], the half-maximal inhibitory concentration (IC50) was ~7.5 µM. For the same molecule, the “reversible or irreversible inhibition (extended pre-incubation)” value at Taspase1 [1] (5 μM, pre-incubation for extended periods of time) was “reversible”. Moreover, in the data set on U251 xenograft, the “tumor growth by bioluminescent imaging” value is on record as “stasis of tumor growth”. For the same molecule, the “growth of MMTV-wnt breast cancers” value in the data set with MMTV-wnt breast cancers was “no effects”. Also, the “impact on Taspase1 autoproteolysis” value in [2] was “no impact”. Also, in the data set with MMTV-neu breast cancers, the “growth of MMTV-neu breast cancers” value is “consistently disrupted the growth”. In addition, the “specificity: Caspase8-mediated cleavage of p22Bid” value at Caspase8 was “specifically targeted Taspase1”. In addition, the “sensitivity to treatment in vitro among NCI60 brain tumor cell lines” value in the data set with U251 cells is recorded as “most sensitive”. In [3], the “sensitivity compared to parental Taspase1−/− cell line” value was “increased sensitivity”. In addition, at Taspase1 [4] (non-linear regression of reaction curves), the mode of inhibition result is on record as “non-competitive”. Further, in data set [5] (complete blood counts), the hemoglobin levels entry was “decrease” and the “white blood cell counts” value was “decrease”. In addition, in data set [5] (repetitive tail vein treatment), the injection site damage entry is reported as “fibrotic damages of regional vessels at injection sites”. Besides, in data set [5] (setting [6]), the “blood chemistry: LDH level” value is “significant decrease”; the “blood chemistry: electrolytes and kidney functions” value is recorded as “certain alterations”; the “histological examination of major organs” value is listed as “did not reveal any obvious abnormalities”. Moreover, the “lysophospholipase D activity of autotaxin” value in the data set with autotaxin is “inhibited”.
`COc1ccc(C(=O)OCc2ccc3c(c2)OCO3)cc1` [NSC23953]: on Taspase1 [1], the “activity against Taspase1” value is listed as “no demonstrable activity”.
Same read-out and setting: under `CC(C)C[C@H](NC(=O)[C@H](Cc1ccccc1)NC(=O)c1cnccn1)B(O)O` [Bortezomib, reference compound] stands “no activity”.
For the molecule “MCA-KISQLDGVDD-DNP ({MCA}-KISQLDGVDD-{DNP}) [FRPR, reference compound]”, in the data set with Taspase1 [4] (read-out: apparent KM, substrate of Taspase1), the Km was 9.06 ± 2.8 µM.
In the case of `O=[As](O)(O)O` [arsenic acid, reference compound], on Taspase1 [1] (up to 1 mM, 5 ng rTaspase1, 30 min preincubation), the “inhibition of Taspase1 by free arsenic acid” value is listed as “no detectable inhibition”.
As to `O=[N+]([O-])c1cccc(NCNc2cccc([N+](=O)[O-])c2)c1` [NSC47905], at Taspase1 [1], the “activity against Taspase1” value was “no demonstrable activity”.
As to `O=C(O)Cc1ccc(Oc2ccc(CC(=O)O)cc2)cc1` [NSC74084], the “activity against Taspase1” value at Taspase1 [1] is “no demonstrable activity”.
